Measurements from ChEMBL document CHEMBL1122164, “Hypolipidemic 4,5-dihydro-4-oxo-5,5-disubstituted-2-furancarboxylic acids” (1982).

Columns and labels:
Rattus norvegicus [1] = assay: Effect on serum Triglycerides was determined in normal rats at a dose of 0.1 (mmol/kg)/day; type: functional
Summary of the method: (§1)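 Normal rats, 8-10 per group, dosed daily for 7 consecutive days by gastric intubation with compound suspended in 2% Tween 80. Decapitated 3 h after last dose; serum triglycerides measured by semiautomated method. Result expressed as % change from vehicle control group mean; significance by two-tailed Student's t test.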

Rattus norvegicus [2] = assay: Effect on serum Triglycerides was determined in normal rats at a dose of 0.02 (mmol/kg)/day; type: functional; summary of the method: as §1
Rattus norvegicus [3] = assay: Effect on serum Triglycerides was determined in normal rats at a dose of 0.2 (mmol/kg)/day; type: functional; summary of the method: as §1
Rattus norvegicus [4] = assay: Effect on serum Triglycerides was determined in normal rats at a dose of 1 (mmol/kg)/day; type: functional; summary of the method: as §1
Rattus norvegicus [5] = assay: Effect on serum Triglycerides was measured on treated rats at a dose of 0.05 (mmol/kg)/day; type: functional, organism-based
Rattus norvegicus [6] = assay: Effect on serum Triglycerides was measured on treated rats at a dose of 0.5 (mmol/kg)/day; type: functional, organism-based
Rattus norvegicus [7] = assay: Effect on serum Triglycerides was measured on control rats at a dose of 0.05 (mmol/kg)/day; type: functional, organism-based
Rattus norvegicus [8] = assay: Effect on serum Triglycerides was measured on control rats at a dose of 0.5 (mmol/kg)/day; type: functional, organism-based
Rattus norvegicus [9] = assay: Effect on serum Triglycerides was determined in normal rats at a dose of 0.01 (mmol/kg)/day; type: functional; summary of the method: as §1
Rattus norvegicus [10] = assay: Effect on serum Triglycerides was determined in normal rats at a dose of 0.03 (mmol/kg)/day; type: functional; summary of the method: as §1
Rattus norvegicus [11] = assay: Effect on serum Triglycerides levels was measured on treated rats at a dose of 0.5 (mmol/kg)/day; type: functional, organism-based
Rattus norvegicus [12] = assay: Effect on serum Triglycerides levels was measured on control rats at a dose of 0.5 (mmol/kg)/day; type: functional, organism-based
Rattus norvegicus [13] = assay: Effect on serum Triglycerides levels was measured on control rats at a dose of 0.05 (mmol/kg)/day; type: functional, organism-based
Rattus norvegicus [14] = assay: Effect on serum Triglycerides levels was measured on treated rats at a dose of 0.05 (mmol/kg)/day; type: functional, organism-based
Rattus norvegicus [15] = assay: Effect on liver weight was measured on treated rats at a dose of 0.5 (mmol/kg)/day; type: functional
Rattus norvegicus [16] = assay: Effect on liver weight was measured on treated rats at a dose of 0.05 (mmol/kg)/day; type: functional
Rattus norvegicus [17] = assay: Effect on serum Triglycerides was determined in normal rats at a dose of 0.005 (mmol/kg)/day; type: functional; summary of the method: as §1
Rattus norvegicus [18] = assay: Effect on liver weight was measured on control rats at a dose of 0.05 (mmol/kg)/day; type: functional
Rattus norvegicus [19] = assay: Effect on liver weight was measured on control rats at a dose of 0.5 (mmol/kg)/day; type: functional

Structure (SMILES): CC1(C)OC(C(=O)O)=CC1=O
- Change (Rattus norvegicus [1]): -43%
- Change (Rattus norvegicus [2]): -36%
- Change (Rattus norvegicus [3]): -36%
- Change (Rattus norvegicus [4]): -36%

Structure (SMILES): COC(=O)C1=CC(=O)C(C)(c2ccccc2)O1 (centres undefined)
- Change (Rattus norvegicus [1]): -40%
- Change (Rattus norvegicus [2]): -34%
- Change (Rattus norvegicus [3]): -40%
- Change (Rattus norvegicus [4]): -53%

Structure (SMILES): CC1(c2ccccc2)OC(=O)C(=O)CC1=O (centres undefined)
- Change (Rattus norvegicus [1]): -27%
- Change (Rattus norvegicus [2]): -13%
- Change (Rattus norvegicus [3]): -31%

Structure (SMILES): CC1(c2ccc(Cl)cc2)OC(C(=O)O)=CC1=O (centres undefined)
- Change (Rattus norvegicus [2]): -27%
- Change (Rattus norvegicus [3]): -42%

Structure (SMILES): CC(C)C1(c2ccccc2)OC(C(=O)O)=CC1=O (centres undefined)
- Change (Rattus norvegicus [1]): -2%
- Change (Rattus norvegicus [2]): -10%
- Change (Rattus norvegicus [3]): -31%
- Change (Rattus norvegicus [4]): -53%

Structure (SMILES): O=C(O)C1=CC(=O)C2(CCCc3ccccc32)O1 (centres undefined)
- Change (Rattus norvegicus [4]): -43%

Structure (SMILES): O=C(O)c1cccnc1
- Serum TG (Rattus norvegicus [5]): 97 mg/dL
- Serum TG (Rattus norvegicus [6]): 47 mg/dL
- Serum TG (Rattus norvegicus [7]): 104 mg/dL
- Serum TG (Rattus norvegicus [8]): 88 mg/dL

Structure (SMILES): CC1(c2ccccc2)OC(C(=O)O)=CC1=O (single isomer, unassigned; (-)) [ACIFRAN]
- Change (Rattus norvegicus [9]): -11%
- Change (Rattus norvegicus [1]): -31%
- Change (Rattus norvegicus [10]): -23%

Structure (SMILES): CC1(c2ccccc2)OC(C(=O)O)=CC1=O (stereo in doubt; 5b)
- Serum TG (Rattus norvegicus [11]): 38 mg/dL
- Serum TG (Rattus norvegicus [12]): 98 mg/dL
- Serum TG (Rattus norvegicus [13]): 104 mg/dL
- Serum TG (Rattus norvegicus [14]): 58 mg/dL

Structure (SMILES): CC1(c2ccccc2)OC(C(=O)O)=CC1=O (stereo in doubt; 5b) [ACIFRAN]
- Liver weight (Rattus norvegicus [15]): 10.2 g
- Change (Rattus norvegicus [9]): -37%
- Change (Rattus norvegicus [1]): -44%
- Change (Rattus norvegicus [2]): -40%
- Liver weight (Rattus norvegicus [16]): 8.7 g
- Change (Rattus norvegicus [17]): -23%
- Liver weight (Rattus norvegicus [18]): 8.5 g
- Liver weight (Rattus norvegicus [19]): 10.2 g
- Change (Rattus norvegicus [3]): -52%
- Change (Rattus norvegicus [4]): -55%
- Change (Rattus norvegicus [10]): -43%

Structure (SMILES): CC1(c2ccccc2)OC(C(=O)O)=CC1=O (stereo in doubt; (+)-5b) [ACIFRAN]
- Change (Rattus norvegicus [9]): -39%
- Change (Rattus norvegicus [1]): -38%
- Change (Rattus norvegicus [10]): -29%

Structure (SMILES): CCOC(=O)C(C)(C)Oc1ccc(Cl)cc1 [CLOFIBRATE]
- Liver weight (Rattus norvegicus [15]): 10.7 g
- Change (Rattus norvegicus [1]): -9%
- Serum TG (Rattus norvegicus [5]): 101 mg/dL
- Serum TG (Rattus norvegicus [6]): 43 mg/dL
- Serum TG (Rattus norvegicus [7]): 104 mg/dL
- Liver weight (Rattus norvegicus [16]): 8.4 g
- Liver weight (Rattus norvegicus [18]): 8.5 g
- Liver weight (Rattus norvegicus [19]): 9 g
- Change (Rattus norvegicus [3]): -36%
- Change (Rattus norvegicus [4]): -55%
- Serum TG (Rattus norvegicus [8]): 87 mg/dL
